# Source: PubChem BioAssay
# Only some compounds are listed: those with a hit (about 2.1% of all), similar ones and a draw of the others.
# Scp-1 inhibitor: inhibitors of human Scp-1 phosphatase | AID 493091 | inhibition, % at 20 µM | Recombinant Scp1, phosphopeptide, malachite green phosphate absorbance | 0.88% of 340,000 active | Q9GZU7;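 active = inhibition above about 50% at 20 µM, limit read from the data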;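 also: plate controls were DMSO wells with enzyme for no effect and wells lacking enzyme for full effect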
#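 Test system: SCP-1 catalytic domain; Buffer or medium: Acidic Tris acetate buffer with magnesium and detergent; Also added: Phosphorylated 17-residue peptide substrate; Compound: single 20 µM dose, 1% DMSO; Schedule: enzyme reaction 45 min at room temperature, colour 5 min, stabilisation 30 min; Signal: Phosphate-binding colour reagent, absorbance read at 630 nm.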
# STEP block: blocks human striatal-enriched tyrosine phosphatase; inhibition, % at 20 µM; 0.25% of 360,000 active; recombinant STEP, OMFP fluorogenic substrate, fluorescence;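 active = inhibition at 20 µM, scaled per plate between control wells, above about 37%, limit read from the data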;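 also: 0% = DMSO with enzyme and substrate and 100% = substrate only without enzyme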
# Target sequence (P54829 whole entry, looked up): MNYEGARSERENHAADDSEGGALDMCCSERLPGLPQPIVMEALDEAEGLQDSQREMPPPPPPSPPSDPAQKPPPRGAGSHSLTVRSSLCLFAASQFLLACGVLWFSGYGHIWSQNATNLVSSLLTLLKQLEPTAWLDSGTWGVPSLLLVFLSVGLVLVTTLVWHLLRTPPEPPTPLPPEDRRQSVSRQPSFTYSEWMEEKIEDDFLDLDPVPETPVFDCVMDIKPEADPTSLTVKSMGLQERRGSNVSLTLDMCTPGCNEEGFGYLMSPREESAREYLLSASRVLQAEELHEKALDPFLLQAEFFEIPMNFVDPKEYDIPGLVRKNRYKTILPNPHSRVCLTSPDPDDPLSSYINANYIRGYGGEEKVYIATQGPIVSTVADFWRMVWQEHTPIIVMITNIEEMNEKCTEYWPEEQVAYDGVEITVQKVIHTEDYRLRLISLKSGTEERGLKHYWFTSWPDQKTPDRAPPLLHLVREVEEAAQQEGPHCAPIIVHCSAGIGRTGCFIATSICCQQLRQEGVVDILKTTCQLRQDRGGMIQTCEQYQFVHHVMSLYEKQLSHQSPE
#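 Material: STEP (striatal-enriched tyrosine phosphatase) enzyme, cell-free | Medium: 50 mM Bis-Tris pH 6.0 with 2.5 mM DTT and 0.005% Tween 20 | Read-out: Percent inhibition scaled to no-enzyme and uninhibited-enzyme controls, plate-pattern corrected | Signal: Fluorescence read at 480 nm ex / 540 nm em | Times: 20 min reaction, room temperature, in the dark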
# GRK2 aptamer HTS: inhibitors of human GRK2 displacing RNA aptamer. inhibition of aptamer binding, % at 10 µM. P25098. bead flow cytometry, FAM-aptamer displacement from GRK2. AID 488847. 0.59% of 330,000 active;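 active = inhibition of aptamer binding above 40%, roughly 3 SD of noise, on plates passing a quality check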;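 also: median bead fluorescence of bound FAM aptamer so fluorescent compounds give negative values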
# SUMO1 PPI mod: alters human SUMO1 binding to SIM partners | SUMO1 binding to a labelled peptide, TR-FRET, 1 h | inhibition, % at 20 µM | 0.33% of 360,000 active; in the data active = inhibition above about 37%
# LMPTP inh: blocks human LMPTP phosphatase; recombinant LMPTP-A, OMFP fluorogenic substrate, fluorescence intensity; AID 651560; inhibition, % at 20 µM; 0.22% of 360,000 active;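 active = compounds that cut the enzyme signal by at least half of the control window in the single-dose screen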;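 also: plate controls were DMSO wells with enzyme plus substrate for no effect and substrate without enzyme for full effect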
# Target sequence (P24666 whole entry, looked up): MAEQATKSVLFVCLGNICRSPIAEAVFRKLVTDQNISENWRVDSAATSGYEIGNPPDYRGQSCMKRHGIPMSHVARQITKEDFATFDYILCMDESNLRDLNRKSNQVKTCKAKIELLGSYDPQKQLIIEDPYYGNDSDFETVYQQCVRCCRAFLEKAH
#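 Material: LMPTP-A; amount: 0.625 nM enzyme; doses: single 20 µM dose; times: reaction 50 min, room temperature, dark; technique: fluorescence intensity of OMFP turnover product; benchmarks: no-enzyme and uninhibited controls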
# DNMT1 block: inhibitors of human DNMT1; P26358; DNMT1 molecular beacon, Hinp1I cleavage, fluorescence; inhibition (reported as % activation of signal), % at 10 µM; 0.83% of 360,000 active; AID 588458; in the data active = inhibition above about 50%
# GRK2 inh confirm: human GRK2 inhibition confirmation, cherry pick 1; shares compounds with GRK2 aptamer HTS; bead-bound GRK2, FAM-aptamer displacement, flow cytometry; aptamer displacement, % at 10 µM; 4% of 2,000 active;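 active = aptamer displacement above 40%, near three times the noise of non-fluorescent compounds, on plates passing quality checks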;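 also: negative values mostly reflect intrinsic compound fluorescence rather than true enhancement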
# Aptamer quench: fluorescent aptamer quenching in GRK2 counter-screen dose response; fluorescence change (kMESF span), kMESF (concentration not given with the values); Fluorescent RNA aptamer beads, flow cytometry; active compounds read high; shares compounds with GRK2 aptamer HTS; AID 504521; 110 tested, under 10 active;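 active = compounds whose bead fluorescence drops by more than 37 kMESF across the dose range, marking them as dye quenchers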
# FAM quench CP1: quenches fluorescent RNA aptamer, GRK2 hit artifact; shares compounds with GRK2 aptamer HTS; Carboxyfluorescein RNA aptamer on beads, flow cytometry quenching; active compounds read low; fluorescence response (% of DMSO), % at 10 µM; 2,000 tested, under 10 active; AID 504580;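 active = compounds that quench the bead-bound fluorescent RNA probe, cutting fluorescence to under half of the solvent control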;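 also: counterscreen run without GRK2 so only probe quenching by compound is measured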
# GRK2 confirm 2: confirmation of human GRK2 inhibitors binding RNA aptamer site; shares compounds with GRK2 aptamer HTS; inhibition of aptamer binding, % at 10 µM; AID 504782; 360 tested, under 10 active; bead-bound GRK2, FAM-aptamer displacement, flow cytometry;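 active = inhibition of aptamer binding above 40%, about triple the noise seen with nonglowing compounds, on plates passing quality control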;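 also: negative values mostly come from compounds that fluoresce themselves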
# FAM quench CP2: counter-screen for GRK2 binding hits: quenchers of fluorescent RNA aptamer | shares compounds with GRK2 aptamer HTS | carboxyfluorescein RNA aptamer beads, flow cytometry quenching; active compounds read low | fluorescence response vs DMSO, % at 10 µM | 360 tested, under 10 active;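 active = response vs DMSO under 50%, meaning signal dropped by over half, treated as fluorescence quencher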;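 also: labelled aptamer on streptavidin beads without GRK2 as a quench counter-screen; 100% = bead fluorescence of DMSO wells and lower means quenching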
# * = called active by the depositor; . = not tested or not shown.
SMILES,Scp-1 inhibitor,STEP block,GRK2 aptamer HTS,SUMO1 PPI mod,LMPTP inh,DNMT1 block,GRK2 inh confirm,FAM quench CP1,others
CCc1noc(C)c1C(=O)OC(C)C(=O)Nc1ccccc1OC (stereo not given),-9,-2,1,6,0,0,.,.,
Cc1cc2ccccc2n1CCNC(=O)c1ccc(S(=O)(=O)N2CCCCC2)cc1,-12,0,83*,-9,5,7,84*,72,Aptamer quench=7.5
COC(=O)c1cc(Br)c(=O)n(CCN(C(C)C)C(C)C)c1,3,-2,95*,2,-1,-2,-3,99,
Cc1cc(=O)c(C(=O)Nc2ccc(N3CCOCC3)cc2N2CCOCC2)nn1-c1ccccc1Cl,5,0,0,-13,-1,21,.,.,
CCCn1c(N)c(C(=O)CSc2nnc(Cc3cccs3)n2C2CC2)c(=O)n(C)c1=O,-3,6,3,10,0,0,.,.,
COc1cccc(C#CC2=CC(=O)CC(C)(C)C2)c1,.,-2,.,-16,0,10,.,.,
O=C(Nc1ccc(Br)cc1)Nn1cnnc1,4,2,0,-1,2,-1,.,.,
Nc1ncnc2c1ncn2[C@@H]1O[C@H](C(=O)NS(=O)(=O)c2cccc(F)c2)[C@@H](O)[C@H]1O,.,-3,.,0,-2,2,.,.,
CC(=O)N=c1c(C#N)cc2c(=O)n3ccccc3nc2n1CCCOC(C)C,-4,-2,0,-21,1,8,.,.,
CCc1nnc(NC(=O)CSc2nnc(-c3ccc(O)cc3)n2C)s1,-5,-3,37,4,-1,1,-5,102,
CCOc1ccccc1N(C(=O)c1snc(C(N)=O)c1N)C(C(=O)NC1CCCC1)c1cccs1 (stereo not given),-5,2,1,-8,4,-3,.,.,
COc1ccc(NC(=O)Cn2nnc(-c3ccccc3)c2COc2ccc(C(C)=O)cc2)cn1,.,-1,.,-2,-2,0,.,.,
Cc1ccc2cc(C3C(C#N)=C(N)Oc4c3ccc3cccnc43)c(=O)[nH]c2c1 (stereo not given),-6,3,97*,-13,9,-2,-3,110,
O=C(O)CCn1cc(-c2ccc(F)cc2)nc1-c1ccncc1,0,0,40,4,-4,1,1,98,
CCOC(=O)c1cnc2c(C#N)c(C)nn2c1C,0,-4,47*,3,-2,-3,-4,100,
CC1CCN(C(C(=O)Nc2ccc3c(c2)OCO3)c2ccccc2)CC1 (stereo not given),-6,-3,43*,4,-1,1,-1,102,
O=C(Oc1ccc(-c2ccccc2)cc1)c1ccco1,-10,2,.,2,1,3,.,.,
Cn1nc(C(F)(F)F)c(C(=O)Nc2ccc(F)cc2F)c1Cl,-3,-2,47*,-4,-1,-2,-1,98,
CC(=O)N1CCc2c(sc(NC(=O)CCS(=O)(=O)c3ccc(C)cc3)c2C#N)C1,0,2,0,-5,0,-2,.,.,GRK2 confirm 2=24;FAM quench CP2=100
O=C(Nc1ccc2oc(-c3ccc(F)cc3)nc2c1)c1ccccc1F,-12,-2,2,0,0,5,.,.,
COc1ccc(C#Cc2c(-c3ccccc3)n(C)c3ccccc23)cc1,-3,-1,1,-4,3,-10,.,.,
Cc1occc1C(=O)N/N=C/C(Br)=C/c1ccccc1,-5,-2,39,-16,1,2,1,94,
Cc1ccc(CONC(=O)c2cccc([N+](=O)[O-])c2)cc1,0,0,43*,-33,-1,5,.,.,GRK2 confirm 2=-11;FAM quench CP2=100
COc1ccc(N2CCN(C(=O)c3ccc(Cl)c(S(=O)(=O)N4CCCC4)c3)CC2)cc1,0,-1,4,-1,0,-4,.,.,
CC(=O)Nc1cc(-c2ccc(C(=O)N3CCOCC3)cc2)cn2c(-c3cccc(C(C)=O)c3)cnc12,.,1,.,-28,2,-4,.,.,
SMILES,Scp-1 inhibitor,STEP block,GRK2 aptamer HTS,SUMO1 PPI mod,LMPTP inh,DNMT1 block,GRK2 inh confirm,FAM quench CP1,others
Cn1c(=O)n(CCc2ccccc2)c(=O)c2c1ncn2Cc1ccccc1,-2,0,74*,2,1,0,-2,100,
CCC(=O)Nc1cccc(C2=NOC3(C2)C[C@H](C(N)=O)N(C(=O)Cc2ccc([N+](=O)[O-])cc2)C3)c1 (stereo not given in full),-4,2,3,-25,-1,5,.,.,GRK2 confirm 2=6;FAM quench CP2=97
NC(=O)c1ccsc1NC(=O)COC(=O)COc1ccccc1F,-3,-2,0,1,0,1,.,.,
Cc1ccc(NC(=O)CSCc2cc(=O)n3ccsc3n2)c(C)c1,3,-2,0,-1,-1,2,.,.,
Cc1nn(CCC#N)c(N)c1C1(O)C(=O)Nc2c(Cl)cc(Cl)cc21 (stereo not given),-8,2,0,-2,-1,-7,.,.,
CCN(c1ccc(OC)cc1)S(=O)(=O)c1nnc(NC(=O)c2ccccc2Cl)s1,-7,0,0,10,0,-2,.,.,
CCOCCCN(C)C1CCN(C(=O)c2oc3ccccc3c2NC(=O)COc2ccc(F)cc2)CC1,1,0,1,-4,0,-4,.,.,
O=C(CCS(=O)(=O)c1ccccc1)Nc1ccc(S(=O)(=O)Nc2ncccn2)cc1,-1,1,0,6,-2,2,.,.,
